# Experimental data as given in ChEMBL document CHEMBL4414555, “Constituents from Nauclea latifolia with Anti-Haemophilus influenzae Type b Inhibitory Activities” (2019).
# Experiments:
# Format in all cases: functional
# [1] = tested on: Haemophilus influenzae; experiment: Ratio of MBC to MIC for Haemophilus influenzae type b ATCC 49247 by M7-A9 microdilution method
# [2] = tested on: Haemophilus influenzae; experiment: Bactericidal activity against Haemophilus influenzae type b ATCC 49247 incubated for 24 hrs followed by transferring to freshly prepared broth medium and measured after 24 hrs by M7-A9 microdilution method; conditions: type b ATCC 49247, 24 h
# [3] = tested on: Haemophilus influenzae; experiment: Antibacterial activity against Haemophilus influenzae type b ATCC 49247 incubated for 24 hrs by M7-A9 microdilution method; conditions: type b ATCC 49247, 24 h
# Procedure, shortened: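 CLSI M7-A9 broth microdilution against H. influenzae ATCC 49247. Compounds held as 2 mg/mL DMSO stocks, diluted 2-fold in Mueller–Hinton broth across 50 to 0.1 μg/mL. Wells received inoculum standardized to 0.5 McFarland and were run in triplicate. After 24 h at 37 °C, MIC taken as the lowest concentration preventing visible turbidity. Ciprofloxacin served as positive control.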
SMILES,MIC [3] [µg/mL],Ratio [1],MBC [2] [µg/mL]
CC1(C)CC[C@]2(C(=O)O)CC[C@]3(C)C(=CC[C@@H]4[C@@]5(C)CC[C@H](O)[C@@](C)(CO)[C@@H]5[C@H](O)C[C@]43C)[C@@H]2C1,18.8,2.7,50
C[C@H]1[C@H](C)CC[C@]2(C(=O)O)CC[C@]3(C(=O)O)C(=CC[C@@H]4[C@@]5(C)CC[C@H](O)C(C)(C)[C@@H]5CC[C@]43C)[C@H]12,25,>2,> 50
CC1(C)CC[C@]2(C(=O)O)CC[C@]3(C)C(=CC[C@@H]4[C@@]5(C)CC[C@H](O)[C@@](C)(CO)[C@@H]5[C@H](O)C[C@]43C)[C@@H]2[C@@H]1O,18.8,2.7,50
C[C@H]1[C@H](C)CC[C@]2(C(=O)O)CC[C@]3(C(=O)O)C(=CC[C@@H]4[C@@]5(C)CCC(=O)C(C)(C)[C@@H]5CC[C@]43C)[C@H]12,18.8,2.7,50
O=C(O)c1cn(C2CC2)c2cc(N3CCNCC3)c(F)cc2c1=O [CIPROFLOXACIN],1.6,1,1.6
C[C@@H]1CC[C@]2(C(=O)O)CC[C@]3(C)C(=CC[C@@H]4[C@@]5(C)CC[C@H](O)C(C)(C)[C@@H]5CC[C@]43C)[C@@H]2[C@]1(C)O [POMOLIC ACID],18.8,2.7,50

# Further lines, with some results ahead:
MIC [3] [µg/mL],SMILES,Ratio [1],MBC [2] [µg/mL]
4.7,C/C=C1/CO[C@H](O)[C@H]2C(=O)N3CCc4c([nH]c5ccccc45)[C@@H]3C[C@@H]12,2.7,12.5
50,C/C=C(/C=O)c1cc2n(c(=O)c1O)CCc1c-2[nH]c2ccccc12,>1,> 50
3.1,C[C@H]1OC=C2C(=O)N3CCc4c([nH]c5ccccc45)[C@@H]3C[C@H]2[C@@H]1C=O,4,12.5
25,CC(O)c1coc2c(=O)n3c(cc12)-c1[nH]c2ccccc2c1CC3 (centres undefined),2,50
25,C[C@@H]1CC[C@]2(C(=O)O)CC[C@]3(C)C(=CC[C@@H]4[C@@]5(C)CC[C@@H]6OC([C@H]7[C@@H]8C[C@H]9c%10[nH]c%11ccccc%11c%10CCN9C(=O)C8=CO[C@@H]7C)OC[C@]6(CO)[C@@H]5CC[C@]43C)[C@@H]2[C@]1(C)O (some centres undefined),2,50
50,COC(OC)[C@H]1[C@@H]2C[C@H]3c4[nH]c5ccccc5c4CCN3C(=O)C2=CO[C@@H]1C,>1,> 50
4.7,C/C=C1/COC(=O)[C@H]2C(=O)N3CCc4c([nH]c5ccccc45)[C@@H]3C[C@@H]12,2.7,12.5
